167 variants from the RNAGym collection of RNA variant scans (doi:10.1126/science.aae0568) can be followed below.

This sample holds only a part of the variants without activity. Some results are limits rather than exact numbers.

The labels stand for the following.
B1: tRNA (parent)
chain: GUUCCGUUGGCGUAAUGGUAACGCGUCUCCCUCCUAAGGAGAAGACUGCGGGUUCGAGUCCCGUACGGAACG

The variants in this data set derive from B1. Description: yeast fitness relative to wild type (ratio to wild type); higher = fitter; tRNA-Arg(CCU), competitive growth, 37 C, YPD. A digest of the protocol: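 Changes in genotype frequencies gave Darwinian fitness relative to wild type. Frequencies were read by 100-nucleotide paired-end sequencing of gene amplicons before and after pooled Saccharomyces cerevisiae strains, carrying tRNA-Arg(CCU) gene variants at the native locus, were competed in YPD at 37°C for 24 hours in six replicates. A genotype was kept only with ≥ 100 starting reads, and estimates < 0.5 were set to 0.5.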
For A20C C33A G48A C66U A70G, the yeast fitness is not above 0.5. Next, A20C G25C C31U A43G G51A G67A: 0.583; A20C C27U C62U: 0.731; A20G A40U G51C: not above 0.5. Next, A20C C27U C34G: 0.581; A20C G56C: 0.625. With A20C G25A G44A, the yeast fitness was found to be 0.85. Take A20C C34A A37G C46A G63C A69C: the yeast fitness is not above 0.5. As for A20C G41C A42C G56A U64C A70U, the yeast fitness was not above 0.5.

Consider A20G A36C, for which the yeast fitness turned out to be 0.596. Consider A20C A45U A69U, for which the yeast fitness amounted to 0.773.

Take A20C A36U A45C C49G: the yeast fitness is not above 0.5. Next, A20C C29U G50C: not above 0.5.

In the case of A20C U32A A37U, the yeast fitness was not above 0.5. To A20C C31G C61G A65G belongs not above 0.5; to A20C U47C, 0.925. In the case of A20C C30U C33G A40G, the yeast fitness worked out at 0.537. Next, A20C C30A A37G U59A: not above 0.5. Next, A20C C22U C33U C66A: not above 0.5. Regarding A20G A40U A45C A65U, the yeast fitness was not above 0.5. A20C U47G C60G: the yeast fitness is not above 0.5. To A20C G50A C62U belongs 1.13; to A20C C24A C29U G63C, not above 0.5; to A20C A36C A45C, 0.592. To A20C C24A belongs 0.751.

A20C C24U: the yeast fitness was 0.798. To A20C U54A belongs 0.698; to A20C C30A C33U C34G G38C C62A, not above 0.5; to A20C A40G G52C, not above 0.5. Next, A20G A43U C46U A57U: not above 0.5. On to A20C C31A C60U, for which the yeast fitness was not above 0.5. For the variant A20C G38A C49A G58C A65G G68A A69C, the yeast fitness came to 0.589. To A20C A42C G58C belongs 0.52. Next, A20C G68U: 0.909; A20C G68C: 0.689; A20C G23C C27A U64A: not above 0.5. Next, A20C C49A U54A G58A C60A: 0.593.

A20C C29G A69C: the yeast fitness came to 0.539. Take A20G A21U C31U A45C C49U A65C: the yeast fitness was not above 0.5. Next, A20C G52C C61G: not above 0.5; A20C C27U A45U: 0.636. Regarding A20C G25A G44C G68A, the yeast fitness is 0.523. To A20C C66A belongs 0.697. Next, A20C C66G: 0.766; A20C C66U: 0.931; A20C G44C: 0.688.

As to A20C C31U G68C, the yeast fitness turned out to be 0.609. On to A20G A40G C66U, for which the yeast fitness stood at 0.647. Next, A20C C61U A69C A70C: not above 0.5. For A20C C30A A45U C60U, the yeast fitness is not above 0.5. Turning to A20C U28G C46A, the yeast fitness was 0.531. Next, A20C G25A U28C G44A: 0.553. To A20C G50A belongs 0.861. To A20C G38A G51C U64G belongs not above 0.5; to A20C G23U C60A, 0.676; to A20C A36G A45U A65G, 0.614. With A20G A37G U59A A70C, the yeast fitness is not above 0.5.

Regarding A20C C27G A57C, the yeast fitness is not above 0.5. Turning to A20C A45G, the yeast fitness stood at 0.853. For the variant A20C A45U, the yeast fitness was 0.8. To A20C A40G A42U G50A G51C A70C belongs 0.563; to A20C A37C C49G, not above 0.5.

For the variant A20C A65G, the yeast fitness was 0.936.

Regarding A20C A65U, the yeast fitness came out at 0.722. Turning to A20C C31U U53A, the yeast fitness was not above 0.5. To A20C C33U belongs 0.816; to A20C C22U C29G G41C C49G U53A, not above 0.5; to A20C A37G, 0.704. Turning to A20C A37U, the yeast fitness stood at 0.817.

With A20C U26G A36C G38U A65U, the yeast fitness is not above 0.5.

With A20C C33U A43C G48C, the yeast fitness amounted to 0.525.

In the case of A20G A42C C61U, the yeast fitness was 0.573. Next, A20G A45G C49U: 0.687; A20C A37U U59G C66A: 0.656.

Take A20C A43U G56A: the yeast fitness was found to be 0.656.

Turning to A20C C30A C33U C34U C49A, the yeast fitness was 0.733. To A20C G38C A70C belongs not above 0.5. Next, A20C U47G A69U: 0.559; A20C C29U U54C: not above 0.5; A20G A21U A36G A40C C55U: not above 0.5.

As for A20G A36G A45U, the yeast fitness was 0.683. Take A20C G25A A57G: the yeast fitness is 0.694. Next, A20C U26G A43U: not above 0.5.

Turning to A20G A21C C30A G41C, the yeast fitness was determined as 0.581. To A20C C30U C31U A45C A57U C66G belongs not above 0.5.

As to A20G A40C A42U A43C G48A C61A A69U, the yeast fitness is not above 0.5. To A20C C24G A69U belongs not above 0.5; to A20C U35G C46U, not above 0.5. In the case of A20C C49A, the yeast fitness was 0.575.

With A20C U35G C46U G67U, the yeast fitness was not above 0.5.

With A20C C27U U59G, the yeast fitness was 0.582. In the case of A20C A40U A43C, the yeast fitness was found to be 0.699.

As for A20C U26A C34G A36G C46G, the yeast fitness is not above 0.5. With A20C C30A, the yeast fitness came out at 0.746. To A20G A37C A40G belongs not above 0.5. Next, A20C C24G G39C G68C: not above 0.5; A20C A36U A45U U53A: not above 0.5. Take A20C C46A G68A: the yeast fitness was 0.875. As for A20C C24A C60G, the yeast fitness was not above 0.5. As for A20C C33A G41C C49G A70U, the yeast fitness amounted to 0.575.

Consider A20C A42U A45G, for which the yeast fitness amounted to 0.77.

Regarding A20C C34G A42G, the yeast fitness was 0.922. Consider A20C C27G C49A, for which the yeast fitness was not above 0.5. To A20C C22G C33A U59C belongs not above 0.5; to A20C C55A, 0.699. As to A20C C22U C33U, the yeast fitness is 0.542. With A20C C24U A42C C55G, the yeast fitness is not above 0.5. To A20C C33G U59C belongs 0.685; to A20C C24U A42U U59C A69U, 0.535.

With A20C C24U U47A G67C, the yeast fitness was not above 0.5. Regarding A20G A37U C60A, the yeast fitness was found to be 0.626. To A20G A40U G58C belongs 0.77. With A20G A36C G56C C61U, the yeast fitness was not above 0.5. In the case of A20G A57G, the yeast fitness amounted to 1. For A20G A57U, the yeast fitness came out at 0.649.

For the variant A20G A43U C61G, the yeast fitness is not above 0.5. To A20G A42G U59C belongs 0.634.

Take A20C C34U C60A C66U: the yeast fitness is 0.605. Next, A20C C29U C34A C46A G50A A57U C66U: not above 0.5; A20C A70C: 0.862; A20G A43G U47G U64G: not above 0.5. As for A20C C29G A57U A70C, the yeast fitness was not above 0.5. Consider A20C G38A, for which the yeast fitness stood at 0.707. Next, A20C G38C: 0.639; A20G A42C U64G: not above 0.5; A20C C22U A65G: 0.596. Next, A20C U26G A36C G38U: not above 0.5; A20C G23C C34A G67A: not above 0.5; A20C C46U G50A G67C A70U: not above 0.5. Next, A20C G56A C61U: 0.571; A20C G48C A57G: 0.545; A20C C34G A43C G56A C61U: 0.705. For A20C C34U U47G C60U C62G, the yeast fitness is not above 0.5. In the case of A20C C29G U35C, the yeast fitness was not above 0.5. Next, A20C A36U A65U: not above 0.5. To A20C A40U A43U A70U belongs not above 0.5; to A20C C61G, 0.747; to A20C C61A, 0.779.

For the variant A20C C61G C62A, the yeast fitness was not above 0.5. Consider A20C U28C G41A, for which the yeast fitness was 0.592. For the variant A20C C60G, the yeast fitness came to 0.591. Turning to A20C C60U, the yeast fitness worked out at 0.742. A20C C24U A42U U59C C62U: the yeast fitness was not above 0.5. To A20C A36U belongs 0.635; to A20C A36C, not above 0.5. For the variant A20C A37C A43G C61U, the yeast fitness is not above 0.5.

In the case of A20G A43U C62U, the yeast fitness came out at 0.86. Next, A20C C62U A70G: 0.733.

Regarding A20C A40G A42U G50A G51C, the yeast fitness is not above 0.5. With A20C C30G C62U, the yeast fitness was 0.554. Next, A20G A21U: 0.782; A20C U28C A65G: 0.661. With A20C C22U A40U, the yeast fitness is not above 0.5.

As for A20C C62U A65G, the yeast fitness worked out at 0.593. To A20C C29U C31G C61G belongs not above 0.5; to A20C G25C C29U, not above 0.5; to A20C G39A, 0.84. To A20C G23A G50A C55G C60A belongs not above 0.5; to A20C C27U, 1.02. With A20C U53G, the yeast fitness was 0.623. As to A20C C30G C60A, the yeast fitness was not above 0.5. For the variant A20G A36C A45C G52A G67U, the yeast fitness was not above 0.5. In the case of A20C C30G C55A G67A, the yeast fitness is not above 0.5. Next, A20C A40U C61A G68A: 0.574; A20C C30A A70G: 0.588. To A20C A37C U53C G63C belongs not above 0.5; to A20G A40C A42U A43C G48A C55G, not above 0.5.
